Source: ChEMBL document CHEMBL4130408, “Photoactivation provides a mechanistic explanation for pan-assay interference behaviour of 2-aminopyrroles in lipoxygenase inhibition” (Eur J Med Chem, 2017)
pIC50: −log10 of the molar value. Calls of active or inactive are those of the source. No cut-off for these calls is given here.

Experiments:
[1] = target: T1, Polyunsaturated fatty acid lipoxygenase ALOX15 (Homo sapiens, UniProt P16050); assay: Inhibition of recombinant human 15-LOX-1 expressed in Escherichia coli BL21(DE3) using linoleic acid as substrate preincubated for 10 mins followed by substrate addition
T1 sequence (P16050 whole entry): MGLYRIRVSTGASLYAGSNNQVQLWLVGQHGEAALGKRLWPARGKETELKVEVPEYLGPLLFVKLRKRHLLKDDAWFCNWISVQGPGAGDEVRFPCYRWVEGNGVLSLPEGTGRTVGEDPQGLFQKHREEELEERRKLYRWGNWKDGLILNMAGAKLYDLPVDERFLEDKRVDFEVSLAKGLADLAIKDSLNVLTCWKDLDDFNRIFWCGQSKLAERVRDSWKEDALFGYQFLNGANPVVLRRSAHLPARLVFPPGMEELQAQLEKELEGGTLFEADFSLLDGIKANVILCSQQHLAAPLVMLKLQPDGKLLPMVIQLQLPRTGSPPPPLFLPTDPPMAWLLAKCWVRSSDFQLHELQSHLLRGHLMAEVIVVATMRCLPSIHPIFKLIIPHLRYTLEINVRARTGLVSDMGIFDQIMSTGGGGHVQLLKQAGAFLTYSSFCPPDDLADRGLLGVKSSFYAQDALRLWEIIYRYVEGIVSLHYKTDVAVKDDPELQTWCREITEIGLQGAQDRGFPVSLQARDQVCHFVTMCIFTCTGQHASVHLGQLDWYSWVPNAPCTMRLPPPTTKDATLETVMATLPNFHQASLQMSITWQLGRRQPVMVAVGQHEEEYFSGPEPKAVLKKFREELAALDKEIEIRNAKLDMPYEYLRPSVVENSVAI

[2] = test system: HCC-1.2; assay: Cytotoxicity against human HCC1.2 cells assessed as growth inhibition after 48 hrs by neutral red assay; assay type: functional; conditions: for CC50: HCC-1.2, 48 h, read-out: LD50 (the source's name)
In short: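 HCC-1.2 hepatocarcinoma cells grown in RPMI1640 with 10% heat-inactivated FCS at 37 °C, 5% CO2. 2 × 10^5 cells/well seeded and grown 48 h. Viable cells quantified by neutral red (50 μg/mL) uptake from serum-free medium over 2 h. Dye dissolved in 1% acetic acid/70% ethanol, read as absorbance 560 minus 620 nm. Triplicate wells; three to five independent experiments; LD50 reported.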

[3] = target: T2, Polyunsaturated fatty acid lipoxygenase ALOX15 (Homo sapiens) (UniProt P16050); assay: Inhibition of recombinant human 15-LOX-1 expressed in Escherichia coli BL21(DE3) assessed as residual activity at 50 uM using linoleic acid as substrate preincubated for 10 mins followed by substrate addition
T2 sequence (whole entry): T1 sequence (P16050 whole entry)
In short: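 h-15-LOX-1 (1:100 enzyme stock, 1:400 final) preincubated 10 min at room temperature with inhibitor in 25 mM HEPES pH 7.4, then linoleic acid added to 25 µM final (inhibitor 50 µM final). 13(S)-HpODE formation read as A234 over time, rate taken from linear part within first 16 min; no-inhibitor = 100%, no-enzyme = 0%. Triplicate.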

[4] = test system: HCC-1.2; assay: Photocytotoxicity against human HCC1.2 cells assessed as decrease in cell viability at 0.4 to 10 uM preincubated with day light for 10 mins measured after 48 hrs by neutral red assay; assay type: functional, cell-based
[5] = test system: HCC-1.2; assay: Photocytotoxicity against human HCC1.2 cells assessed as decrease in cell viability preincubated with day light for 10 mins measured after 48 hrs by neutral red assay; assay type: functional, cell-based
[6] = test system: HCC-1.2; assay: Photocytotoxicity against human HCC1.2 cells assessed as decrease in cell viability preincubated with UV light at 365 nm for 10 mins measured after 48 hrs by neutral red assay; assay type: functional, cell-based

| pIC50 [1] | Activity [3] [%] | Structure (SMILES) | other results |
| --- | --- | --- | --- |
| < 4.00 | – | Nc1[nH]c(C(=O)c2ccccc2)c(-c2cccc3ccccc23)c1C(=O)c1ccc(Cl)c(Cl)c1 | – |
| < 4.00 | – | Nc1[nH]c(C(=O)c2ccccc2)c(-c2ccc(Cl)cc2)c1C(=O)c1cccc(Cl)c1 | – |
| < 4.00 | – | Nc1[nH]c(C(=O)c2ccccc2)c(-c2cccnc2)c1C(=O)c1cccc(Cl)c1 | – |
| < 4.00 | – | Nc1[nH]c(C(=O)c2ccccc2)c(-c2ccc(-c3ccccc3)cc2)c1C(=O)c1cccc(Cl)c1 | – |
| < 4.00 | 73.1 | Nc1[nH]c(C(=O)c2ccccc2)c(-c2ccc(Cl)cc2Cl)c1C(=O)c1ccccc1 | – |
| – | 77.6 | Nc1[nH]c(C(=O)c2ccc(Br)cc2)c(-c2ccc(Br)cc2)c1C(=O)NCc1cccc2ccccc12 | – |
| – | 109 | Nc1[nH]c(C(=O)c2ccc(Br)cc2)c(-c2ccncc2)c1C(=O)c1ccccc1 | – |
| < 4.00 | – | Nc1[nH]c(C(=O)c2ccccc2)c(-c2ccccc2Cl)c1C(=O)c1cccc(Cl)c1 | – |
| – | 42 | Nc1[nH]c(C(=O)c2ccc(Br)cc2)c(-c2ccccn2)c1C(=O)NCCc1c[nH]c2ccccc12 | – |
| – | 54.3 | Nc1[nH]c(C(=O)c2ccccc2)c(-c2ccc([N+](=O)[O-])cc2)c1C(=O)NCCc1c[nH]c2ccccc12 | – |
| – | -47.3 | Cc1cc(C)cc(-c2c(C(=O)c3ccccc3)[nH]c(N)c2C(=O)NCCc2c[nH]c3ccccc23)c1 | – |
| – | 69 | Nc1[nH]c(C(=O)c2ccc(Br)cc2)c(-c2ccccc2)c1C(=O)NCCc1c[nH]c2ccccc12 | – |
| – | 36 | Nc1[nH]c(C(=O)c2ccc(Br)cc2)c(-c2ccc3ccccc3c2)c1C(=O)NCCc1c[nH]c2ccccc12 | – |
| – | 120 | COc1ccc(CNC(=O)c2c(N)[nH]c(C(=O)c3ccccc3)c2-c2ccc3ccccc3c2)cc1OC | – |
| – | 104 | Nc1[nH]c(C(=O)c2ccccc2)c(-c2ccccn2)c1C(=O)c1c[nH]c2ccccc12 | – |
| – | 106 | Nc1[nH]c(C(=O)c2ccccc2)c(-c2ccncc2)c1C(=O)NCCc1c[nH]c2ccccc12 | – |
| < 4.00 | – | Nc1[nH]c(C(=O)c2ccccc2)c(-c2ccncc2)c1C(=O)c1cccc(Cl)c1 | – |
| – | 64.5 | COc1ccccc1CCNC(=O)c1c(N)[nH]c(C(=O)c2ccccc2)c1-c1ccc(Br)cc1 | – |
| – | 98.2 | Nc1[nH]c(C(=O)c2ccccc2)c(-c2ccccc2Cl)c1C(=O)NCCc1c[nH]c2ccccc12 | – |
| – | 62.7 | Nc1[nH]c(C(=O)c2ccccc2)c(-c2ccc3c(c2)OCO3)c1C(=O)NCCc1c[nH]c2ccccc12 | – |
| – | 91.7 | COc1ccccc1CCNC(=O)c1c(N)[nH]c(C(=O)c2ccccc2)c1-c1ccc(Cl)cc1Cl | – |
| < 4.00 | – | Nc1[nH]c(C(=O)c2ccccc2)c(-c2cccc(Cl)c2)c1C(=O)c1cccc(Cl)c1 | – |
| – | 104 | CCCCNC(=O)c1c(N)[nH]c(C(=O)c2ccccc2)c1-c1ccc(Cl)cc1 | – |
| – | 95.1 | Nc1[nH]c(C(=O)c2ccccc2)c(-c2ccncc2)c1C(=O)NCc1cccc2ccccc12 | – |
| – | 65.6 | Nc1[nH]c(C(=O)c2ccccc2)c(-c2cccc3ccccc23)c1C(=O)NC1CCCCC1 | – |

Further lines, the compound ahead of its results:

| Structure (SMILES) | pIC50 [1] | Activity [3] [%] | other results |
| --- | --- | --- | --- |
| Nc1[nH]c(C(=O)c2ccccc2)c(-c2ccc3ccccc3c2)c1C(=O)c1ccc(Cl)c(Cl)c1 | – | – | Activity [2]: Dose-dependent effect; CC50 [2]: 2.64 µM |
| Nc1[nH]c(C(=O)c2ccccc2)c(-c2ccc3c(c2)OCO3)c1C(=O)c1cccc(Cl)c1 | < 4.00 | – | – |
| CCOC(=O)c1ccc[nH]1 | < 4.00 | – | – |
| Nc1[nH]c(C(=O)c2ccccc2)c(-c2ccc(Cl)cc2Cl)c1C(=O)c1ccc(Cl)cc1 | < 4.00 | – | Activity [2]: Dose-dependent effect; CC50 [2]: 1.05 µM |
| Nc1[nH]c(C(=O)c2ccccc2)c(-c2ccc(Cl)cc2Cl)c1C(=O)c1cccs1 | < 4.00 | – | – |
| NC(=O)c1c(N)[nH]c(C(=O)c2ccccc2)c1-c1ccc(Cl)cc1Cl | < 4.00 | 109 | – |
| Nc1[nH]c(C(=O)c2ccccc2)c(-c2ccc(O)cc2O)c1C(=O)c1cccc(Cl)c1 | 5.08 | – | Activity [2]: Dose-dependent effect; CC50 [2]: 2.75 µM |
| Nc1[nH]c(C(=O)c2ccccc2)c(-c2ccc(Cl)cc2Cl)c1C(=O)c1cccc(Br)c1 | 5.20 | – | Activity [2]: Dose-dependent effect; CC50 [2]: 1.64 µM |
| Cc1cccc(C(=O)c2c(N)[nH]c(C(=O)c3ccccc3)c2-c2ccc(Cl)cc2Cl)c1 | < 4.00 | – | Activity [4]: Active; Activity [2]: Dose-dependent effect; CC50 [2]: 1.04 µM |
| Nc1[nH]c(C(=O)c2ccccc2)c(-c2ccc(Cl)cc2Cl)c1C(=O)c1cccc(F)c1 | < 4.00 | – | – |
| Nc1[nH]c(C(=O)c2ccccc2)c(-c2ccccc2Br)c1C(=O)NC1CCCCC1 | – | 86.7 | – |
| Nc1[nH]c(C(=O)c2ccc(Cl)cc2)c(-c2ccc(Br)cc2)c1C(=O)NCc1ccc(Cl)cc1Cl | – | 105 | – |
| COc1ccc(C(=O)c2[nH]c(N)c(C(=O)NCCc3c[nH]c4ccccc34)c2-c2ccc(Cl)c(Cl)c2)cc1 | – | 41.9 | – |
| COc1ccc(C(=O)c2[nH]c(N)c(C(=O)NCCc3ccc(Cl)cc3Cl)c2-c2ccccc2Br)cc1 | – | 86.4 | – |
| CCOC(=O)c1ccc(N)[nH]1 | < 4.00 | – | – |
| Cc1[nH]c2ccccc2c1C(=O)NCc1ccc(CNC(=O)c2c(N)[nH]c3ccccc23)cc1 | – | 115 | – |
| Nc1[nH]c(C(=O)c2ccccc2)c(-c2cccnc2)c1C(=O)NC1CCCCC1 | – | 77.5 | – |
| COc1cc(-c2c(C(=O)c3ccccc3)[nH]c(N)c2C(N)=O)ccc1F | – | 110 | – |

| Structure (SMILES) | pIC50 [1] | Activity [3] [%] | other results |
| --- | --- | --- | --- |
| CC(C)(C)C(=O)c1c(N)[nH]c(C(=O)c2ccccc2)c1-c1ccccc1Br | – | 82.9 | – |
| Nc1[nH]c(C(=O)c2ccccc2)c(-c2ccc(Br)cc2)c1C(=O)N1CCN(CCO)CC1 | – | 100 | – |
| Nc1[nH]c(C(=O)c2ccccc2)c(-c2ccccc2Br)c1C(=O)c1cccs1 | – | 59.8 | – |
| CC(C)(C)C(=O)c1c(N)[nH]c(C(=O)c2ccccc2)c1-c1ccc(F)cc1 | – | 91.4 | – |
| Nc1[nH]c(C(=O)c2ccccc2)c(-c2ccc(Cl)cc2Cl)c1C(=O)c1ccc(Br)cc1 | – | 88.3 | – |
| Nc1[nH]c2cc(Cl)ccc2c1C(=O)NCCc1ccc(Cl)cc1 | – | 80.2 | – |
| Nc1[nH]c(C(=O)c2ccccc2)c(-c2c(F)cccc2F)c1C(=O)c1ccc(Cl)c(Cl)c1 | < 4.00 | 100 | – |
| COc1ccc(-c2c(C(=O)c3ccccc3)[nH]c(N)c2C(=O)NC2CC2)cc1OC | – | 90.2 | – |
| Nc1[nH]c(C(=O)c2ccc(Br)cc2)c(-c2c(F)cccc2F)c1C(=O)NCCc1c[nH]c2ccccc12 | – | 69.3 | – |
| Nc1[nH]c(C(=O)c2ccccc2)c(-c2ccc(F)cc2F)c1C(=O)c1cccc(Cl)c1 | – | – | Activity [5]: inactive; Activity [6]: inactive; Activity [2]: Dose-dependent effect; CC50 [2]: 0.99 µM |
| CCCCNC(=O)c1c(N)[nH]c(C(=O)c2ccc(F)cc2)c1-c1ccc(Cl)cc1C | – | 107 | – |
| Nc1[nH]c(C(=O)c2ccccc2)c(-c2ccc(Cl)cc2)c1C(=O)c1c[nH]c2cc(F)ccc12 | – | 86.5 to 87.5 | – |
| Nc1[nH]c(C(=O)c2ccccc2)c(-c2ccc(Cl)cc2Br)c1C(=O)c1cccs1 | – | 91.2 | – |
| CC(C)(C)C(=O)c1c(N)[nH]c(C(=O)c2ccccc2)c1-c1ccc(Cl)cc1Cl | – | 79.9 | – |
| Nc1[nH]c(C(=O)c2ccc(Br)cc2)c(-c2ccc(Br)cc2)c1C(=O)N1CCOCC1 | – | 87 | – |
| COc1ccc(-c2c(C(=O)c3ccccc3)[nH]c(N)c2C(=O)c2ccc(Br)cc2)cc1OC | – | 94.7 | – |
| COc1ccc(C(=O)c2[nH]c(N)c(C(=O)c3c[nH]c4ccccc34)c2-c2ccc(OC)cc2)cc1 | – | 89.4 | – |
| NC(=O)c1c(N)[nH]c(C(=O)c2ccccc2)c1-c1ccccc1C(F)(F)F | – | 93.6 | – |
